Experimental data as given in ChEMBL document CHEMBL3616442, “Unconventional Knoevenagel-type indoles: Synthesis and cell-based studies for the identification of pro-apoptotic agents” (Eur J Med Chem, 2015).
pEC50: −log10 of the molar value.

Experiments:
MT4 = test: Antiproliferative activity against human MT4 cells after 96 hrs by MTT assay; format: functional, cell-based; settings: MT4, 96 h
Summary of the method: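 Exponentially growing MT-4 cells (CD4+ human T-cells carrying integrated HTLV-1 genome), seeded at 1×10^5 cells/mL in RPMI-1640 with 10% FCS and antibiotics. Serial dilutions of compound (DMSO stock 100 mM, diluted in medium), 37 °C, 5% CO₂, 96 h. Viability read by MTT. 50% inhibition versus untreated controls by linear regression. Mean ± SD of three independent determinations.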

CCRF-CEM = test: Cytotoxicity against human CCRF-CEM cells after 96 hrs by MTT assay; format: functional, cell-based
Summary of the method: (§1)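 ATCC cell lines, mycoplasma-free by Hoechst staining. Haematological lines in RPMI-1640, solid-tumour and normal fibroblast lines in their own media, all with 10% FCS and antibiotics, at 37 °C in 5% CO₂. Compounds added as serial dilutions from a 100 mM DMSO stock diluted in medium. Viability by MTT after 96 h at 37 °C. Mean ± SD of three independent determinations.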

WIL2-NS = test: Cytotoxicity against human WIL2-NS cells after 96 hrs by MTT assay; format: functional, cell-based; summary of the method: as §1
CCRF-SB = test: Cytotoxicity against human CCRF-SB cells after 96 hrs by MTT assay; format: functional, cell-based; summary of the method: as §1
MRC5 = test: Cytotoxicity against human MRC5 cells after 96 hrs by MTT assay; format: cell-based; settings: MRC5, 96 h; summary of the method: as §1
[1] = Cytotoxicity against human CRL7065 cells after 96 hrs by MTT assay; format: cell-based; settings: CRL-7065, 96 h; summary of the method: as §1
SK-MEL-28 [2] = test: Cytotoxicity against human SK-MEL-28 cells after 96 hrs by MTT assay; format: functional, cell-based; settings: SK-MEL-28, 96 h; summary of the method: as §1
[3] = Cytotoxicity against human SKMES1 cells after 96 hrs by MTT assay; format: functional, cell-based; settings: SK-MES-1, 96 h; summary of the method: as §1
DU-145 [4] = test: Cytotoxicity against human DU145 cells after 96 hrs by MTT assay; format: functional, cell-based; settings: DU-145, 96 h; summary of the method: as §1
HepG2 = test: Cytotoxicity against human HepG2 cells after 96 hrs by MTT assay; format: functional, cell-based; settings: HepG2, 96 h; summary of the method: as §1
MCF7 [5] = test: Cytotoxicity against human MCF7 cells after 96 hrs by MTT assay; format: functional, cell-based; settings: MCF7, 96 h; summary of the method: as §1
[6] = Growth inhibition of human RPMI8226 cells after 48 hrs by sulforhodamine B assay; format: functional; settings: RPMI-8226, 48 h
[7] = Growth inhibition of human HOP92 cells after 48 hrs by sulforhodamine B assay; format: functional; settings: HOP-92, 48 h
Summary of the method: (§2)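 NCI 60-cell-line screen. Compounds tested at five 10-fold dilutions from 10^-4 to 10^-8 M. Cells exposed for the last 48 h of a 72 h incubation, growth estimated by sulforhodamine B protein assay. GI50 is the concentration giving 50% growth inhibition. Values beyond the tested range are expressed as greater or lesser than the extreme concentration.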

HCT-116 = test: Growth inhibition of human HCT116 cells after 48 hrs by sulforhodamine B assay; format: functional; settings: HCT-116, 48 h; summary of the method: as §2
KM12 = test: Growth inhibition of human KM12 cells after 48 hrs by sulforhodamine B assay; format: functional; settings: KM12, 48 h; summary of the method: as §2
SNB-75 = test: Growth inhibition of human SNB75 cells after 48 hrs by sulforhodamine B assay; format: functional; settings: SNB-75, 48 h
[8] = Growth inhibition of human LOXIMVI cells after 48 hrs by sulforhodamine B assay; format: functional; settings: LOX IMVI; summary of the method: as §2
SK-MEL-2 = test: Growth inhibition of human SK-MEL-2 cells after 48 hrs by sulforhodamine B assay; format: functional; settings: SK-MEL-2, 48 h
SK-MEL-28 [9] = test: Growth inhibition of human SK-MEL-28 cells after 48 hrs by sulforhodamine B assay; format: functional; settings: SK-MEL-28, 48 h
OVCAR-4 = test: Growth inhibition of human OVCAR4 cells after 48 hrs by sulforhodamine B assay; format: functional; settings: OVCAR-4, 48 h; summary of the method: as §2
SK-OV-3 = test: Growth inhibition of human SKOV3 cells after 48 hrs by sulforhodamine B assay; format: functional; settings: SK-OV-3, 48 h
[10] = Growth inhibition of human RXF393 cells after 48 hrs by sulforhodamine B assay; format: functional; settings: RXF 393, 48 h
DU-145 [11] = test: Growth inhibition of human DU145 cells after 48 hrs by sulforhodamine B assay; format: functional; settings: DU-145, 48 h; summary of the method: as §2
MCF7 [12] = test: Growth inhibition of human MCF7 cells after 48 hrs by sulforhodamine B assay; format: functional; settings: MCF7, 48 h; summary of the method: as §2
[13] = Growth inhibition of human Hs 578T cells after 48 hrs by sulforhodamine B assay; format: functional; summary of the method: as §2
HL-60 [14] = test: Antiproliferative activity against human HL60 cells after 3 days incubation by alamar blue method; format: functional; settings: for GI50: HL-60, 72 h
Summary of the method: (§3)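 HL-60 and K562 grown in RPMI 1640, MCF-7 in DMEM, each with 10% FCS, penicillin G and streptomycin. Seeded at 4x10⁴ (HL-60, K562) or 2x10⁴ (MCF-7) cells per well with serial compound dilutions, incubated 3 days at 37 °C. Alamar blue added for 3 h at 37 °C in the dark, fluorescence read at ex 544/em 590 nm. IC50 versus untreated controls by linear regression.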

K562 [15] = test: Antiproliferative activity against human K562 cells after 3 days incubation by alamar blue method; format: functional; settings: for GI50: K562, 72 h; summary of the method: as §3
MCF7 [16] = test: Antiproliferative activity against human MCF7 cells after 3 days incubation by alamar blue method; format: functional; settings: for GI50: MCF7, 72 h; summary of the method: as §3
HL-60 [17] = test: Induction of apoptosis in human HL60 cells by propidium iodide staining based flow cytometric analysis; format: functional
Summary of the method: (§4)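 After treatment, cells harvested, fixed in ice-cold 70% ethanol at 4 °C, stained 30 min at 37 °C in the dark with 100 µg/mL propidium iodide plus 10 µg/mL RNase A; 10,000 gated cells analysed at 488 nm with debris excluded; apoptosis followed over time; mean ± S.E.M. of three independent experiments run in triplicate.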

K562 [18] = test: Induction of apoptosis in human K562 cells by propidium iodide staining based flow cytometric analysis; format: functional; summary of the method: as §4
MCF7 [19] = test: Induction of apoptosis in human MCF7 cells by propidium iodide staining based flow cytometric analysis; format: functional; settings: TDE = time-dependent effect; summary of the method: as §4
HL-60 [20] = test: Induction of cell cycle arrest in human HL60 cells assessed as accumulation at G2/M phase after 18 hrs by propidium iodide staining based flow cytometric analysis; format: functional
Summary of the method: (§5)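 Propidium iodide/RNase A flow cytometry of ethanol-fixed cells, 10,000 gated events at 488 nm; G2/M fraction measured after 18 h treatment (HL-60, MCF-7) or 24 h (K562); mean ± S.E.M. of three independent experiments.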

K562 [21] = test: Induction of cell cycle arrest in human K562 cells assessed as accumulation at G2/M phase after 24 hrs by propidium iodide staining based flow cytometric analysis; format: functional; summary of the method: as §5

Structure (SMILES) | pEC50 (MT4) | GI50 [6] | GI50 [7] | GI50 (HCT-116) | GI50 (KM12) | GI50 (SNB-75) | GI50 [8] | GI50 (SK-MEL-2) | GI50 (SK-MEL-28 [9]) | GI50 (OVCAR-4) | GI50 (SK-OV-3) | GI50 [10] | GI50 (DU-145 [11]) | GI50 (MCF7 [12]) | GI50 [13] | Activity (HL-60 [14]) | GI50 (HL-60 [14]) | Activity (K562 [15]) | GI50 (K562 [15]) | Activity (MCF7 [16]) | also measured
COc1ccc(-c2[nH]c3ccccc3c2/C=C(\C#N)S(=O)(=O)c2ccccc2)cc1 | 6.70 | 2100 nM | 2300 nM | 399 nM | 374 nM | 379 nM | 1300 nM | 18100 nM | 1800 nM | 578 nM | 528 nM | 1000 nM | 450 nM | 398 nM | 682 nM | Dose-dependent effect | 660 nM | Dose-dependent effect | 5280 nM | Dose-dependent effect | pEC50 (CCRF-CEM): 6.52; pEC50 (WIL2-NS): 6.40; pEC50 (CCRF-SB): 6.52; pEC50 (MRC5): 4.14; pEC50 [1]: < 4.00; pEC50 (SK-MEL-28 [2]): < 4.00; pEC50 [3]: 4.37; pEC50 (DU-145 [4]): 5.70; pEC50 (HepG2): 4.96; pEC50 (MCF7 [5]): < 4.00; GI50 (MCF7 [16]): 5600 nM; Activity (HL-60 [17]): 65.5%; Activity (HL-60 [17]; TDE = time-dependent effect): tde; Activity (K562 [18]; TDE = time-dependent effect): tde; Activity (MCF7 [19]): tde; Activity (HL-60 [20]): 47.3%; Activity (K562 [21]): 42.4%
COc1ccc(-c2[nH]c3ccccc3c2C=C(C#N)C#N)cc1 | 6.52 | 490 nM | 1200 nM | 411 nM | 374 nM | 418 nM | 1800 nM | 763 nM | 1200 nM | 798 nM | 445 nM | 518 nM | 484 nM | 347 nM | 241 nM | Dose-dependent effect | 1080 nM | Dose-dependent effect | 4780 nM | Dose-dependent effect | GI50 (MCF7 [16]): > 10000 nM; Activity (HL-60 [17]; TDE = time-dependent effect): tde; Activity (K562 [18]): 44.4%; Activity (K562 [18]; TDE = time-dependent effect): tde; Activity (MCF7 [19]): tde
